Reference: ChEMBL document CHEMBL1139509, “Design, synthesis, and antipicornavirus activity of 1-[5-(4-arylphenoxy)alkyl]-3-pyridin-4-ylimidazolidin-2-one derivatives” (J Med Chem, 2005)

Tests used:
Enterovirus [1] = experiment: In vitro inhibitory concentration against human enterovirus EV71-2231 strain; assay type: functional, organism-based, Enterovirus A71
Summary of the method: (§1)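 CPE-inhibition (neutralization) assay on RD cells seeded at 3 × 10⁵ cells/mL in DMEM/10% FBS and grown 24-30 h to about 90% confluency. Virus (100 TCID50) was mixed with graded compound concentrations and adsorbed 1 h at 37 °C. Cells were overlaid with DMEM, 5% FBS and 2% DMSO, incubated 64 h at 37 °C, then glutaraldehyde-fixed and crystal violet-stained, with A570 read-out. IC50 is 50% CPE reduction versus virus control. Triplicate, at least twice.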

Enterovirus [2] = experiment: In vitro inhibitory concentration against human enterovirus EV71-4643 strain; assay type: functional, organism-based, Enterovirus A71; summary of the method: as §1
[3] = Cytotoxicity against human rhabdomyosarcoma cells; assay type: cell-based
Summary of the method: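 RD (rhabdomyosarcoma) cells were exposed to test compounds at various concentrations for 96 h at 37 °C. Viable cells were counted by trypan blue staining. CC50 is the concentration that reduces viability to 50% of the untreated control culture. Triplicate, run at least twice.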

Enterovirus [4] = experiment: Ratio of CC50 to that of IC50 against human enterovirus EV71-2231 strain; assay type: functional, Enterovirus A71
Enterovirus [5] = experiment: Ratio of CC50 to that of IC50 against human enterovirus EV71-4643 strain; assay type: functional, Enterovirus A71
Coxsackievirus [6] = experiment: Inhibitory concentration against Coxsackievirus A10; assay type: functional, organism-based, Viruses; summary of the method: as §1
Enterovirus [7] = experiment: Inhibitory concentration against human enterovirus EV68; assay type: functional, organism-based, Viruses
[8] = Inhibitory concentration against Echovirus 9; assay type: functional, Viruses; summary of the method: as §1
[9] = Inhibitory concentration against Echovirus 29; assay type: functional, Viruses; summary of the method: as §1
Coxsackievirus [10] = experiment: Inhibitory concentration against Coxsackievirus A9; assay type: functional, organism-based, Viruses; summary of the method: as §1
Coxsackievirus [11] = experiment: Inhibitory concentration against Coxsackievirus B1; assay type: functional, organism-based, Viruses; summary of the method: as §1
Coxsackievirus [12] = experiment: Inhibitory concentration against Coxsackievirus B2; assay type: functional, organism-based, Viruses; summary of the method: as §1
Coxsackievirus [13] = experiment: Inhibitory concentration against Coxsackievirus B3; assay type: functional, organism-based, Viruses; summary of the method: as §1
Coxsackievirus [14] = experiment: Inhibitory concentration against Coxsackievirus B4; assay type: functional, organism-based, Viruses; summary of the method: as §1
Coxsackievirus [15] = experiment: Inhibitory concentration against Coxsackievirus B5; assay type: functional, organism-based, Viruses; summary of the method: as §1
Coxsackievirus [16] = experiment: Inhibitory concentration against Coxsackievirus B6; assay type: functional, organism-based, Viruses; summary of the method: as §1
Coxsackievirus [17] = experiment: Inhibitory concentration against Coxsackievirus A16; assay type: functional, organism-based, Viruses; summary of the method: as §1
Coxsackievirus [18] = experiment: Inhibitory concentration against Coxsackievirus A24; assay type: functional, organism-based, Viruses; summary of the method: as §1
rhinovirus A2 = experiment: Inhibitory concentration against Human rhinovirus 2; assay type: functional, organism-based, human rhinovirus type 2; conditions: Rhinovirus A; summary of the method: as §1
[19] = Inhibitory concentration against Human rhinovirus 14; assay type: functional, human rhinovirus type 14; summary of the method: as §1
Enterovirus [20] = experiment: Inhibitory concentration against human enterovirus EV71 (1743) genotype B; assay type: functional, organism-based, Viruses; summary of the method: as §1
Enterovirus [21] = experiment: Inhibitory concentration against human enterovirus EV71 (2231) genotype C; assay type: functional, organism-based, Viruses; summary of the method: as §1
Enterovirus [22] = experiment: Inhibitory concentration against human enterovirus EV71 (4643) genotype C; assay type: functional, organism-based, Viruses; summary of the method: as §1
Enterovirus [23] = experiment: Inhibitory concentration against human enterovirus EV71 (BrCr) genotype A; assay type: functional, organism-based, Viruses; summary of the method: as §1
Enterovirus [24] = experiment: In vitro inhibitory concentration against human enterovirus EV71; assay type: functional, organism-based, Viruses; summary of the method: as §1
Human rhinovirus sp. = experiment: In vitro inhibitory concentration against Rhinovirus 1B; assay type: functional, organism-based, Viruses
Enterovirus [25] = experiment: Inhibitory concentration against human enterovirus EV71 (2086) genotype C; assay type: functional, organism-based, Viruses; summary of the method: as §1

SMILES | IC50 (Enterovirus [1]) | IC50 (Enterovirus [2]) | CC50 [3] | Selectivity index (Enterovirus [4]) | Selectivity index (Enterovirus [5]) | other results
O=C1N(CCC(CCOc2ccc(-c3ccc(Cl)cc3)cc2)c2ccccc2)CCN1c1ccncc1 (stereo unspecified) | > 25000 nM | > 25000 nM | > 25000 nM |  |  | 
O=C1N(Cc2cccc(COc3ccc(-c4ccc(Cl)cc4)cc3)n2)CCN1c1ccncc1 | > 25000 nM | > 25000 nM | > 25000 nM |  |  | 
O=C1N(Cc2cccc(COc3ccc(-c4ccc(Cl)cc4)cc3)c2)CCN1c1ccncc1 | 1170 nM | 160 nM | > 6250 nM |  |  | 
CC(CCOc1ccc(-c2nnn(C)n2)cc1)CCN1CCN(c2ccncc2)C1=O (stereo unspecified) | 43 nM | 2.8 nM | > 25000 nM | >581 | >8928 | 
Cc1cc(COc2ccc(-c3ccc(Cl)cc3)cc2)cc(CN2CCN(c3ccncc3)C2=O)c1 | > 25000 nM | 22900 nM | > 25000 nM |  |  | 
CC(CCCCN1CCN(c2ccncc2)C1=O)Oc1ccc(-c2ccc(Cl)cc2)cc1 (stereo unspecified) | 600 nM | 53 nM | > 12500 nM |  |  | 
CC(C)(CCOc1ccc(-c2ccc(Cl)cc2)cc1)CCN1CCN(c2ccncc2)C1=O | 140 nM | 41 nM | > 25000 nM |  |  | 
CC(CCCOc1ccc(-c2ccc(Cl)cc2)cc1)CN1CCN(c2ccncc2)C1=O (stereo unspecified) | 20 nM | 5 nM | > 25000 nM |  |  | 
CC(CCOc1ccc(-c2ccc(Cl)cc2)cc1)CCN1CCN(c2ccncc2)C1=O (stereo unspecified) | 38 nM | 9.3 nM | > 25000 nM | >657 | >2688 | IC50 (Coxsackievirus [6]): 1710 nM; IC50 (Enterovirus [7]): 2680 nM; IC50 [8]: 2630 nM; IC50 [9]: 40 nM; IC50 (Coxsackievirus [10]): 33 nM; IC50 (Coxsackievirus [11]): 2890 nM; IC50 (Coxsackievirus [12]): > 12500 nM; IC50 (Coxsackievirus [13]): > 12500 nM; IC50 (Coxsackievirus [14]): 1240 nM; IC50 (Coxsackievirus [15]): 1320 nM; IC50 (Coxsackievirus [16]): > 12500 nM; IC50 (Coxsackievirus [17]): 900 nM; IC50 (Coxsackievirus [18]): 250 nM; IC50 (rhinovirus A2): > 12500 nM; IC50 [19]: 7910 nM; IC50 (Enterovirus [20]): 16 nM; IC50 (Enterovirus [21]): 38 nM; IC50 (Enterovirus [22]): 9.3 nM; IC50 (Enterovirus [23]): 69 nM
CC(CCOc1ccc(-c2noc(C(F)(F)F)n2)cc1)CCN1CCN(c2ccncc2)C1=O (stereo unspecified) | 24 nM | 1.4 nM | > 25000 nM | >1041 | >17857 | 
O=C1N(Cc2ccc(COc3ccc(-c4ccc(Cl)cc4)cc3)cc2)CCN1c1ccncc1 | > 1250 nM | > 1250 nM | > 1250 nM |  |  | 
Cc1nc(-c2ccc(OCCC(C)CCN3CCN(c4ccncc4)C3=O)cc2)no1 (stereo unspecified) | 10 nM | 0.9 nM | > 6250 nM | >625 | >6944 | 
c1ccc(C2COc3ccc(C4=NCCO4)cc3C2)cc1 (stereo unspecified) |  |  |  |  |  | IC50 (Enterovirus [24]): 4560 nM; IC50 (Human rhinovirus sp.): 1010 nM
CCCc1nc(-c2ccc(OCCC(C)CCN3CCN(c4ccncc4)C3=O)cc2)no1 (stereo unspecified) | 55 nM | 19 nM | > 12500 nM | >227 | >657 | 
CCc1nc(-c2ccc(OCCC(C)CCN3CCN(c4ccncc4)C3=O)cc2)no1 (stereo unspecified) | 15 nM | 0.5 nM | > 25000 nM | >1666 | >50000 | IC50 (Coxsackievirus [6]): 560 nM; IC50 (Enterovirus [7]): 5460 nM; IC50 [8]: 500 nM; IC50 [9]: 2630 nM; IC50 (Coxsackievirus [10]): > 25000 nM; IC50 (Coxsackievirus [11]): 46 nM; IC50 (Coxsackievirus [12]): 4790 nM; IC50 (Coxsackievirus [13]): > 25000 nM; IC50 (Coxsackievirus [14]): 1270 nM; IC50 (Coxsackievirus [15]): 4500 nM; IC50 (Coxsackievirus [16]): > 25000 nM; IC50 (Coxsackievirus [17]): 87 nM; IC50 (Coxsackievirus [18]): 150 nM; IC50 (rhinovirus A2): 1580 nM; IC50 [19]: 830 nM; IC50 (Enterovirus [20]): 15 nM; IC50 (Enterovirus [25]): 4 nM; IC50 (Enterovirus [21]): 15 nM; IC50 (Enterovirus [22]): 0.5 nM; IC50 (Enterovirus [23]): 10 nM
Cc1ccc(CN(CCOc2ccc(-c3ccc(Cl)cc3)cc2)CCN2CCN(c3ccncc3)C2=O)cc1 | > 12500 nM | > 12500 nM | > 12500 nM |  |  | 
CC(CCCN1CCN(c2ccncc2)C1=O)COc1ccc(-c2ccc(Cl)cc2)cc1 (stereo unspecified) | 57 nM | 15 nM | > 25000 nM |  |  | 
